These results are taken from ChEMBL document CHEMBL3792368, “Design, synthesis, and in vitro and biological evaluation of potent amino acid-derived thiol inhibitors of the metallo-β-lactamase IMP-1” (Eur J Med Chem, 2016).

In assay [1] the test system is Pseudomonas aeruginosa. Briefly: Uncompetitive inhibition of Pseudomonas aeruginosa 101/1477 IMP-1 expressed in Escherichia coli BL21(DE3) using benzylpenicillin as substrate assessed as residual activity measured for 5 mins by UV multiplate spectrophotometry. In outline: (§1)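 IMP-1 lacking the first 21 signal-peptide residues, expressed and purified by a previously published protocol. Kinetic assays were run at pH 7 and read out as residual enzyme activity. The chromogenic cephalosporin CENTA was not used as substrate because thiol inhibitors react with it.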

Assay [2] concerns Pseudomonas aeruginosa. The assay can be described thus: Competitive inhibition of Pseudomonas aeruginosa 101/1477 IMP-1 expressed in Escherichia coli BL21(DE3) using benzylpenicillin as substrate assessed as residual activity measured for 5 mins by UV multiplate spectrophotometry. In outline: as §1
The nature of assay [3]: Competitive inhibition of IMP-1 (unknown origin).
For assay [4], the system named is Escherichia coli BL21. Briefly: Inhibition of IMP-1 in Escherichia coli BL21 assessed as imipenem MIC at 50 mM (reference value: 2 ug/ml).
For assay [5], the system named is Enterobacter cloacae. Briefly: Inhibition of IMP-4 in Enterobacter cloacae ECL1 assessed as reduction of imipenem MIC at 50 mM relative to control.
Assay [6] relates to Enterobacter cloacae. The assay can be described thus: Inhibition of IMP-4 in Enterobacter cloacae ECL2 co-expressing TEM1 assessed as imipenem MIC at 50 mM (reference value: 0.5 ug/ml).
For assay [7], the system named is Escherichia coli BL21. The assay can be described thus: Inhibition of IMP-1 in Escherichia coli BL21 assessed as reduction of imipenem MIC at 50 mM relative to control.
The subject of assay [8] is Enterobacter cloacae. The assay can be described thus: Inhibition of IMP-4 in Enterobacter cloacae ECL2 co-expressing TEM1 assessed as reduction in imipenem MIC at 50 mM.
Assay [9] relates to Enterobacter cloacae. The assay can be described thus: Inhibition of IMP-4 in Enterobacter cloacae ECL1 assessed as imipenem MIC at 50 mM (reference value: 1.5 ug/ml).

pKi: −log10 of the molar value. Calls of active or inactive are those of the source. No cut-off for these calls is given here.

On to `O=C(CCS)N[C@@H](Cc1ccc(O)cc1)C(=O)O`, for which the Kiuc in the assay with Pseudomonas aeruginosa [1] is above 1 mM. Also, in the assay with Pseudomonas aeruginosa [2], the Kic came out at 5.18 µM.

For `O=C(CCCS)N[C@@H](Cc1ccccc1)C(=O)O`, the Kiuc with Pseudomonas aeruginosa [1] was above 1 mM. In addition, the Kic in the assay with Pseudomonas aeruginosa [2] stood at 2.82 µM.

In turn, `O=C(CCS)N[C@H](Cc1ccccc1)C(=O)O` gave a pKi in assay [3] of 7.06.

In the case of `O=C(CCS)N[C@@H](Cc1ccccc1)C(=O)O`, the Kiuc in the assay on Pseudomonas aeruginosa [1] was 0.0602 mM. Also, the Kic with Pseudomonas aeruginosa [2] was 1.45 µM.

For the compound `O=C(CCS)N[C@@H](Cc1ccc(OCc2ccccc2)cc1)C(=O)O`, the Kiuc with Pseudomonas aeruginosa [1] was above 1 mM. Moreover, the Kic with Pseudomonas aeruginosa [2] amounted to 9.39 µM.

With `O=C(CCCS)N[C@@H](Cc1ccc(O)cc1)C(=O)O`, the Kiuc with Pseudomonas aeruginosa [1] was above 1 mM. The Kic with Pseudomonas aeruginosa [2] came out at 5.63 µM.

For `O=C(CCCS)N[C@@H](Cc1c[nH]c2ccccc12)C(=O)O`, the Kiuc in the assay with Pseudomonas aeruginosa [1] was above 1 mM. Further, the Kic with Pseudomonas aeruginosa [2] was found to be 8.62 µM.

`O=C(CCCS)N[C@@H](Cc1ccc(OCc2ccccc2)cc1)C(=O)O`: the Kiuc with Pseudomonas aeruginosa [1] was above 1 mM. The Kic in the assay with Pseudomonas aeruginosa [2] was determined as 5.85 µM.

Turning to `CC(=O)SCC(=O)O`, the Kiuc in the assay with Pseudomonas aeruginosa [1] turned out to be 0.00264 mM. In addition, in the assay with Pseudomonas aeruginosa [2], the Kic amounted to 0.32 µM.

Consider `O=C(CS)N[C@@H](Cc1c[nH]c2ccccc12)C(=O)O`, for which, in the assay on Pseudomonas aeruginosa [1], the Kiuc was above 1 mM. For the same compound, in the assay on Pseudomonas aeruginosa [2], the Kic was 0.47 µM.

On to `O=C(CS)N[C@@H](Cc1ccc(O)cc1)C(=O)O`, for which the Kiuc in the assay with Pseudomonas aeruginosa [1] is above 1 mM. In addition, in the assay on Pseudomonas aeruginosa [2], the Kic is 4.55 µM.

For `O=C(CS)N[C@@H](Cc1ccccc1)C(=O)O`, the Kiuc with Pseudomonas aeruginosa [1] is above 1 mM. Moreover, in the assay with Pseudomonas aeruginosa [2], the Kic worked out at 0.25 µM.

`O=C(CCS)N[C@@H](Cc1c[nH]c2ccccc12)C(=O)O`: the Kiuc with Pseudomonas aeruginosa [1] was above 1 mM. For the same compound, the Kic in the assay with Pseudomonas aeruginosa [2] came to 5.02 µM.

For the compound `O=C(CS)N[C@@H](Cc1ccc(OCc2ccccc2)cc1)C(=O)O`, the MIC turned out to be 0.38 µg/mL in the assay with Escherichia coli BL21 [4], 0.5 µg/mL in the assay on Enterobacter cloacae [6] and 0.38 µg/mL in the assay with Enterobacter cloacae [9]. The fold change (FC) in the assay with Enterobacter cloacae [5] was found to be 3.9; in the assay with Escherichia coli BL21 [7] it was 5.2. Moreover, the Kiuc with Pseudomonas aeruginosa [1] is above 1 mM. For the same compound, the inhibition entry in the assay with Enterobacter cloacae [8] was “inactive”. The Kic in the assay on Pseudomonas aeruginosa [2] worked out at 0.086 µM.

For orientation: pKi means the negative decadic logarithm of the Ki, by convention in mol/L.
